PubChem BioAssay
Unmarked numbers belong to inactive results. Inconclusive results are not listed. The source made the active and inactive calls.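 The calls were made as follows, unless noted: active = inhibition over a set limit, the all-compound mean plus 3 SD, in both replicate runs; inconclusive = over that limit in just one replicate run; inactive = at or under that limit in both runs.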

Legend:
[1] = S. cerevisiae growth inhibition in permissive medium (OD615), pilot counter-assay for S. cerevisiae lifespan shortening project, permissive growth control (AID 705;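 active = growth inhibition above 25% in both replicates, a cutoff set 3 SD above the mean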); conditions: OD615, 24 h, at 10 µM, stronger effect = higher value
Method in brief: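 System – S. cerevisiae with engineered DeaD lifespan system · Buffer or medium – SC raffinose/galactose permissive medium · Schedule – cells pre-grown 4 h, then 24 h compound exposure, 30 °C humidified · Technique – culture turbidity as optical density at 615 nm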

[2] = S. cerevisiae growth inhibition in restrictive medium, OD615, pilot screen, restrictive growth control, yeast lifespan reduction project (AID 706;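 active = growth inhibition above a set limit, 3 SD over mean compound inhibition, in both replicates, cut at about 43% in these data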;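 also: modified DeaD lifespan yeast strain shifted to restrictive glucose medium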); conditions: OD615, 48 h, at 10 µM, stronger effect = higher value
Method in brief: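 Material: engineered S. cerevisiae DeaD strain / Medium: glucose-based CSMM-D restrictive medium / Compound: single dose of 10 µM compound final, 0.25% DMSO / Timing: 4 h pre-incubation, 48 h exposure at 30 °C / Technique: OD615 absorbance reading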

[3] = doxorubicin toxicity protection in MRP-1 cells – H69AR cells, CellTiter-Glo, duplicate, MRP-1 activator project, pilot screen (AID 807;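 active = viability increase at or above a cutoff of the median across tested compounds plus 3 SD, cut at about 8.5% in these data, passing the limit was not always enough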;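 also: compound pretreatment 18-22 h then 72 h combined with doxorubicin; 0% = doxorubicin alone and 100% = vehicle without doxorubicin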); conditions: H69AR viability with doxorubicin, CellTiter-Glo luminescence; at 10 µM; stronger effect = higher value
[4] = viability of HCT116 without oncogenic beta-catenin – human colon tumor cells, pilot screen (AID 823;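 active = cell viability at or below a set limit in both duplicate runs, the limit being the all-compound median minus 4 SD, cut at about 23% in these data, passing the limit was not always enough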;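 also: 0% = wells killed by 20 µM Hyamine and 100% = untreated DMSO cell wells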); conditions: HCT116 beta-catenin knockout viability, CellTiter-Glo, 60 h; at 10 µM; stronger effect = lower value
[5] = viability of PTEN-null HCT116 cells – cell-based, HCT116 clonal line, CellTiter-Glo, pilot screen (AID 824;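 active = viability at or below 27.92% in each of two runs, the all-compound median minus 4 SD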;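 also: 0% = 20 µM Hyamine control and 100% = vehicle cell control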); conditions: HCT116 PTEN-deleted viability, 60 h, at 10 µM, stronger effect = lower value
[6] = RAM pathway blockade in budding yeast – dse1pr::URA3 reporter, 5-FOA selection, pilot screen (AID 869);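 also: 0% = DMSO wells with no growth and 100% = 10 µM 1-NA-PP1 with full growth; RAM network block rescues cells from 5-FOA so hits raise OD615 growth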; conditions: S. cerevisiae dse1pr::URA3 5-FOA growth, OD615, 2 d; at 10 µM; stronger effect = higher value; strain carries analog-sensitive mutant Cbk1 kinase
[7] = RAM signaling pathway blockade in yeast – S. cerevisiae, Pdr1DBD-CYC8 efflux-inhibited sensitized strain, primary screen (AID 1298;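 active = RAM network inhibition above 8.4% in each of two replicates, 3 SD over the compound average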;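 also: 0% = DMSO untreated cells without growth and 100% = 10 µM 1-NA-PP1 full growth; higher means more yeast growth rescued from 5-FOA killing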); conditions: S. cerevisiae cbk1-as DSE1-URA3 strain, 5-FOA growth OD615, 2 d; at 50 µM; stronger effect = higher value

SMILES | growth inhibition [1] | growth inhibition [2] | viability increase [3] | viability [4] | viability [5] | inhibition [6] | RAM network inhibition [7]
CCc1cccc(NC(=O)CCS(=O)(=O)c2cccc3nonc23)c1 | 0.64% | -9.32% | -1.95% | 93.8% | 95.3% | 0.47% | 2.79%
Cc1ccc(CN2CCN(CC(=O)N3CCC(C(N)=O)CC3)C2=O)cc1 | 0.425% | 1.62% | -0.17% | 105% | 101% | 2.1% | 3.53%
COc1ccc(OCc2nnc(SCC(=O)O)n2N)cc1 | -6.54% | 5.32% | 1.25% | 106% | 94.8% | 0.66% | -2.27%
CCOC(=O)N1CCN(c2nc(=S)n(-c3ccccc3)c(C)c2C(C)=O)CC1 | 14.8% | 28.8% | -1.09% | 98.8% | 101% | 1.26% | 2.67%
COc1ccc(S(=O)(=O)Nc2ccc3c(c2)OCO3)cc1C(=O)O | -4.6% | -5.47% | -1.95% | 93.5% | 94.5% | 0.425% | 3.99%
Cn1cccc1Cc1nnc(SCC(=O)N2CCCCCC2)n1-c1ccc(F)cc1 | 0.935% | 18% | -1.67% | 84% | 88.5% | 1.27% | 4.48%
O=C(CSc1ncnc2c1oc1ccccc12)Nc1cccc(C(F)(F)F)c1 | -12.2% | -15.6% | 1.15% | 86.3% | 84% | 3.52% | 7.32%
CCOC(=O)CSc1nnc(CSc2nc(N)c3c(C)c(C)sc3n2)n1-c1ccccc1 | 14.1% | 53.5% (active) | -2.13% | 94.8% | 96.2% | 0.985% | 5.21%
CCOC(=O)c1[nH]c(C)c(C(=O)OCC)c1C | -9.48% | 1.48% | 2.18% | 105% | 97.5% | 3.55% | 4.06%
COc1cc(Cl)c(S(=O)(=O)n2cnc(C)c2)cc1Cl | 2.76% | 0.12% | 0.28% | 101% | 104% | 1.33% | 2.3%
CCOC(=O)N1CCN(C(=O)C2CCCN(Cc3nc(-c4ccc(Cl)cc4)oc3C)C2)CC1 (stereo not drawn) | 2.57% | -13.2% | -4.13% | 37.9% | 46.5% | 0.12% | 3.55%
O=C(Nc1nc2ccc(Cl)cc2s1)c1ccc(Br)o1 | -6.29% | -6.11% | -2.25% | 82.3% | 82.7% | 2.08% | 5.17%
CC1(C(=O)NCc2cccnc2)CCC(=O)N1CCc1ccccc1 (stereo not drawn) | 4.98% | 3.93% | -0.87% | 97% | 102% | 2.94% | 2.65%
Clc1cccc(Nc2ncnc3c2cnn3-c2ccccc2)c1 | -15.3% | -12.2% | -2.07% | 82.5% | 78.6% | 2.04% | 4.85%
O=C(CCn1c(=S)[nH]c2ccccc2c1=O)N1CCOCC1 | -0.255% | 9.25% | 0.5% | 105% | 103% | 0.715% | -0.13%
CC1CCN(C(=O)C(Cc2ccccc2)n2cccc2)CC1 (stereo not drawn) | -6.79% | -8.94% | -3.15% | 87.9% | 79% | 2.27% | 5.92%
CCOc1ccc(NC(=O)C2C3C=CC4(CN(C(C(=O)OC)C(C)C)C(=O)C24)O3)cc1 (stereo not drawn) | -9.79% | 5.85% | -1.43% | 108% | 102% | 1.31% | 6.37%
O=C1CC(c2ccc(S(=O)(=O)NCc3ccccc3)cc2)CN1 (stereo not drawn) | -7.82% | -21% | -2.13% | 101% | 87.9% | 1.56% | 1.23%
NC(=O)c1ccc(N2CCCCC2)c(N2C(=O)C3C4C=CC(C4)C3C2=O)c1 (stereo not drawn) | 0.39% | -4.49% | -2.98% | 101% | 92.6% | 0.92% | 3.75%
O=C(Nc1nnc(-c2ccc(Cl)cc2)o1)c1ccccc1Br | 0.92% | 20.1% | -3.81% | 68.8% | 60.9% | 0.69% | 1.62%
Nc1nc(SCC(=O)OCc2ccccc2)[nH]c(=O)c1NC(=O)c1ccco1 | -8.4% | -11.7% | -1.48% | 101% | 98.7% | 1.36% | -0.54%
O=C(CN1C(=O)c2ccccc2S1(=O)=O)NC1CCCCCC1 | 2.58% | -5% | -1.02% | 102% | 101% | 0.355% | 4.59%
O=C(NCc1ccc(Cl)cc1)C1CCCN(S(=O)(=O)c2cnc[nH]2)C1 (stereo not drawn) | 1.47% | -8.94% | 1.36% | 106% | 92.4% | 2.04% | 1.09%
CC1CCN(C(=O)CSc2nnc(Cn3c(=O)sc4ccccc43)n2C)CC1 | -3.65% | -5% | -0.3% | 121% | 112% | 0.075% | 3.13%
